Assay [1] deals with Pseudomonas aeruginosa. The assay can be described thus: Antibacterial activity against Pseudomonas aeruginosa K799/61 assessed as unclear inhibition zone at 50 uL of 0.2 mM solution of compound dissolved in 1:9 DMSO/MeOH measured after 24 hrs by agar well diffusion method. Format: functional. An outline of the steps: (§1)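 Agar well diffusion. 50 µL of a 0.2 mM solution in 1:9 DMSO/MeOH was filled into 9 mm wells in nutrient agar or Mueller Hinton II agar. Plates were incubated 24 h at 37 °C before inhibition zones were read. Zones were scored as partially clear (p, colonies in zone) or unclear (P, many colonies in zone).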
Background: In agar diffusion tests the substance spreads into inoculated agar from a disc or well.

In assay [2] the test system is Micrococcus luteus. The assay can be described thus: Antibacterial activity against Micrococcus luteus ATCC 10240 at 50 uL of 0.2 mM solution of compound dissolved in 1:9 DMSO/MeOH measured after 24 hrs by agar well diffusion method. Format: functional. The method in brief: as §1
Assay [3] has as its system Bacillus subtilis. Put plainly: Antibacterial activity against Bacillus subtilis ATCC 6633 at 50 uL of 0.2 mM solution of compound dissolved in 1:9 DMSO/MeOH measured after 24 hrs by agar well diffusion method. Format: functional. The method in brief: as §1
Assay [4] deals with Escherichia coli. Put plainly: Antibacterial activity against Escherichia coli X580 at 50 uL of 0.2 mM solution of compound dissolved in 1:9 DMSO/MeOH measured after 24 hrs by agar well diffusion method. Format: functional. The method in brief: as §1
Assay [5] has as its system Staphylococcus aureus. The assay can be described thus: Antibacterial activity against Staphylococcus aureus SG 511 at 50 uL of 0.2 mM solution of compound dissolved in 1:9 DMSO/MeOH measured after 24 hrs by agar well diffusion method. Type of assay: functional. An outline of the steps:
as §1

Assay [6] concerns Escherichia coli. The assay can be described thus: Antibacterial activity against Escherichia coli X580 assessed as partially clear inhibition zone at 50 uL of 0.2 mM solution of compound dissolved in 1:9 DMSO/MeOH measured after 24 hrs by agar well diffusion method. Type of assay: functional. The method in brief:
as §1

Assay [7] concerns Pseudomonas aeruginosa. Put plainly: Antibacterial activity against wild type Pseudomonas aeruginosa K799 at 50 uL of 0.2 mM solution of compound dissolved in 1:9 DMSO/MeOH measured after 24 hrs by agar well diffusion method. Format: functional. The method in brief:
as §1

Assay [8] deals with Escherichia coli. Put plainly: Antibacterial activity against Escherichia coli ATCC 25922 by broth microdilution method. Type of assay: functional. The method in brief:
(§2)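 MIC90 (µM) by broth microdilution in Mueller-Hinton broth No.2 (MHII) following CLSI guidelines. End point read visually. Each compound tested in triplicate.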
A general note: Dilution methods test growth across graded concentrations, often in twofold steps.

Assay [9] relates to Staphylococcus aureus. The assay can be described thus: Antibacterial activity against Staphylococcus aureus ATCC 29213 by broth microdilution method. Format: functional. An outline of the steps:
as §2

The next assay deals with Klebsiella aerogenes. The assay can be described thus: Antibacterial activity against Enterobacter aerogenes ATCC 35029 by broth microdilution method. Format: functional. An outline of the steps: as §2
The subject of assay [10] is Pseudomonas aeruginosa. Put plainly: Antibacterial activity against Pseudomonas aeruginosa ATCC 27853 by broth microdilution method. Type of assay: functional. An outline of the steps:
as §2

Another assay concerns Acinetobacter baumannii. The assay can be described thus: Antibacterial activity against Acinetobacter baumannii ATCC 17961 by broth microdilution method. Type of assay: functional. An outline of the steps:
as §2

In assay [11] the test system is Pseudomonas aeruginosa. Put plainly: Antibacterial activity against Pseudomonas aeruginosa K799/61 at 50 uL of 0.2 mM solution of compound dissolved in 1:9 DMSO/MeOH measured after 24 hrs by agar well diffusion method. Type of assay: functional. An outline of the steps: as §1
The next assay concerns Klebsiella pneumoniae. The assay can be described thus: Antibacterial activity against Klebsiella pneumoniae ATCC 700603 by broth microdilution method. Format: functional. The method in brief: as §2
The subject of assay [12] is Pseudomonas aeruginosa. The assay can be described thus: Antibacterial activity against Pseudomonas aeruginosa K799/61 assessed as partially clear inhibition zone at 50 uL of 0.2 mM solution of compound dissolved in 1:9 DMSO/MeOH measured after 24 hrs by agar well diffusion method. Format: functional. The method in brief: as §1
The next assay concerns Enterococcus faecium. Put plainly: Antibacterial activity against Enterococcus faecium NCTC 7171 by broth microdilution method. Format: functional. The method in brief: as §2
For assay [13], the system named is Escherichia coli. Put plainly: Antibacterial activity against Escherichia coli X580 at 0.33 ug/mL after 24 hrs by agar well diffusion method. The following applies: X580, 24 h, read-out: DIZ.
The test system of assay [14] is Pseudomonas aeruginosa. Put plainly: microbe, parasite or virus in culture. The following applies: K799/61, 24 h, read-out: DIZ.
The subject of assay [15] is Micrococcus luteus. The assay can be described thus: Antibacterial activity against Micrococcus luteus ATCC 10240 assessed as unclear inhibition zone at 5 ug/mL after 24 hrs by agar well diffusion method. Type of assay: functional. The following applies: ATCC 10240, 24 h, read-out: DIZ. An outline of the steps:
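Agar well diffusion with ciprofloxacin dissolved in H2O, tested at 5, 1.66 or […]. Solution was loaded into 9 mm wells in nutrient agar or Mueller Hinton II agar. Inhibition zones were read after 24 h at 37 °C. A zone was scored as P when unclear, with many colonies inside.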

For assay [16], the system named is Bacillus subtilis. Put plainly: microbe, parasite or virus in culture. The following applies: ATCC 6633, 24 h, read-out: DIZ.
For assay [17], the system named is Pseudomonas aeruginosa. Put plainly: microbe, parasite or virus in culture. The note with it: K799, 24 h, read-out: DIZ.
In assay [18] the test system is Staphylococcus aureus. Put plainly: microbe, parasite or virus in culture. The note with it: SG 511, 24 h, read-out: DIZ.
For assay [19], the system named is Pseudomonas aeruginosa. The assay can be described thus: microbe, parasite or virus in culture. The note with it: K799/61, 24 h, read-out: DIZ. The source holds these as a separate data set.

Values after ≈ are worked out from the molar mass of the structure shown. Where only a bound is given, the exact number is not on record here.

Four compounds from ChEMBL document CHEMBL2034825, “Chemical syntheses and in vitro antibacterial activity of two desferrioxamine B-ciprofloxacin conjugates with potential esterase and phosphatase triggered drug release linkers” (2012) can be followed below.

With `CC(=O)N(O)CCCCCNC(=O)CCC(=O)N(O)CCCCCNC(=O)CCC(=O)N(O)CCCCCNC(=O)CCC(=O)N1CCN(c2cc3c(cc2F)c(=O)c(C(=O)O)cn3C2CC2)CC1`, the “diameter of the inhibition zone (DIZ)” value in the assay on Pseudomonas aeruginosa [1] was 26 mm; with Micrococcus luteus [2] it was 0 mm; with Bacillus subtilis [3] it was 21 mm; in the assay with Escherichia coli [4], 30 mm; in the assay on Staphylococcus aureus [5], 18 mm; with Escherichia coli [6], 33 mm. The “diameter of the inhibition zone (DIZ)” value in the assay on Pseudomonas aeruginosa [7] was found to be 0 mm.

For `CC(=O)N(O)CCCCCNC(=O)CCC(=O)N(O)CCCCCNC(=O)CCC(=O)N(O)CCCCCNC(=O)CCC(=O)Oc1cc(C)cc(C)c1C(C)(C)CC(=O)N1CCN(c2cc3c(cc2F)c(=O)c(C(=O)O)cn3C2CC2)CC1`, the MIC90 (in general, an inhibitory concentration at the 90% level, which refers to growth in some studies and to a panel of isolates in others) against Escherichia coli [8] came out at 1 µM (≈ 1.18 µg/mL); in the assay with Staphylococcus aureus [9], 32 µM (≈ 37.7 µg/mL); in the assay with Klebsiella aerogenes, 1 µM (≈ 1.18 µg/mL); against Pseudomonas aeruginosa [10], 8 µM (≈ 9.43 µg/mL); against Acinetobacter baumannii it was 8 µM (≈ 9.43 µg/mL); against Klebsiella pneumoniae, 16 µM (≈ 18.9 µg/mL). Further, the MIC90 in the assay with Enterococcus faecium is greater than 128 µM. Moreover, the “diameter of the inhibition zone (DIZ)” value was 0 mm in the assay with Micrococcus luteus [2]; 26 mm in the assay on Bacillus subtilis [3]; 29 mm in the assay with Escherichia coli [4]; 16 mm with Staphylococcus aureus [5]; 27 mm with Pseudomonas aeruginosa [11]; 26 mm with Pseudomonas aeruginosa [7]. Besides, in the assay with Pseudomonas aeruginosa [12], the “diameter of the inhibition zone (DIZ)” value was 37 mm.

As to `CC(=O)N(O)CCCCCNC(=O)CCC(=O)N(O)CCCCCNC(=O)CCC(=O)N(O)CCCCCNC(=O)CCC(=O)Oc1c(C)cc(OP(=O)(O)O)c(C(C)(C)CC(=O)N2CCN(c3cc4c(cc3F)c(=O)c(C(=O)O)cn4C3CC3)CC2)c1C`, the “diameter of the inhibition zone (DIZ)” value in the assay with Micrococcus luteus [2] stood at 0 mm; in the assay on Bacillus subtilis [3], 0 mm; in the assay on Escherichia coli [4] it was 21 mm; in the assay with Staphylococcus aureus [5], 0 mm; in the assay on Pseudomonas aeruginosa [11], 0 mm; in the assay with Pseudomonas aeruginosa [7], 0 mm.

Regarding `O=C(O)c1cn(C2CC2)c2cc(N3CCNCC3)c(F)cc2c1=O` [CIPROFLOXACIN], the zone of inhibition at 0.33 µg/mL in the assay with Escherichia coli [13] came out at 31 mm. Further, the MIC90 against Escherichia coli [8] was less than 0.015 µM; against Klebsiella aerogenes, less than 0.015 µM; against Pseudomonas aeruginosa [10], 0.25 µM (≈ 0.0828 µg/mL); against Acinetobacter baumannii it was 0.25 µM (≈ 0.0828 µg/mL); against Klebsiella pneumoniae, 0.25 µM (≈ 0.0828 µg/mL); in the assay on Enterococcus faecium, 8 µM (≈ 2.65 µg/mL). The zone of inhibition at 1.66 µg/mL with Pseudomonas aeruginosa [14] was determined as 24 mm; in the assay with Bacillus subtilis [16], 28 mm; in the assay on Pseudomonas aeruginosa [17] it was 21 mm; in the assay on Pseudomonas aeruginosa [19] it was 32 mm. Further, the zone of inhibition at 5 µg/mL amounted to 12 mm in the assay on Micrococcus luteus [15] and 28 mm with Staphylococcus aureus [18].
